Shown are actives, neighbours in structure and some others; about 2.1% of the full set was active somewhere.
RanGTP-Imp inh: disruptors of Ran-importin-beta complex formation – biochemical, FRET, CFP-Ran, YFP-importin-beta, homogeneous, primary screen. cell-free CFP-Ran/YFP-importin-beta FRET ratio. inhibition, % (test concentration not listed). 300,000 tested, 1.1% active. AID 2216;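 active = more than half of the replicate wells show a fall in the fluorescence ratio signal beyond about 16%, limit read from the data, passing the limit was not always enough; inconclusive = exactly half of the replicate wells pass the set limit; inactive = fewer than half of replicates pass the limit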
Hck-Nef inh: inhibitors of human Hck kinase activated by Nef. Recombinant Hck-YEEI plus Nef, Z-Lyte FRET kinase assay. inhibition, % at 20 µM. 220,000 tested, 0.68% active. AID 463187;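 active = Hck-Nef kinase inhibition above about 50%, limit read from the data; inactive = inhibition below that limit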
Target sequence (P08631 whole entry, looked up): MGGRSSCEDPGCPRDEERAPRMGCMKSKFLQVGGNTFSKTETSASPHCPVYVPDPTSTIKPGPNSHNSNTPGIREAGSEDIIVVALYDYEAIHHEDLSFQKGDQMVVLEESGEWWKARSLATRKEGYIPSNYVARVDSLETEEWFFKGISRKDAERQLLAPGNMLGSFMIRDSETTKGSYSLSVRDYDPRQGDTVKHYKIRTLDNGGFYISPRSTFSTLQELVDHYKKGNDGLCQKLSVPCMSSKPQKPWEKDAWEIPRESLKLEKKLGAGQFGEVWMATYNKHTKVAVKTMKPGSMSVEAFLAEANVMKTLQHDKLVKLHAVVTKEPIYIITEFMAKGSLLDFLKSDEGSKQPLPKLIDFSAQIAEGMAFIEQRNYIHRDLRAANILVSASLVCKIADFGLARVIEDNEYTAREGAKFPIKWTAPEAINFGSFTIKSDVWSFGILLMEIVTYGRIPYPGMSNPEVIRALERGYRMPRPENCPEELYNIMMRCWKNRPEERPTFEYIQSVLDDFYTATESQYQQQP
TbHK1 inh: blocks Trypanosoma brucei hexokinase 1 activity. recombinant TbHK1, G6PDH-coupled NADH A340. inhibition, % at 10 µM. 220,000 tested, 0.11% active;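 active = inhibition of 50% or more in the single-dose primary screen; inactive = inhibition below 50%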
p97 inhibitor: inhibitors of human p97 ATPase; P55072; inhibition, % at 8 µM; 220,000 tested, 0.42% active; AID 1481; recombinant p97 ATPase, Kinase-Glo ATP luminescence, 3 h; in the data active = inhibition above about 15%
Runt-SMMHC FRET: blocks binding of human RUNX1 Runt domain to CBFb-SMMHC | Cerulean-Runt/Venus-CBFb-SMMHC FRET ratio 530/480, 1 h | inhibition, % at 20 µM | Q01196+Q13951 | 220,000 tested, 0.74% active;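 active = mean inhibition across duplicate retests at 20 µM reaching about 50%, limit read from the data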;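 note: inhibitors lower the FRET ratio by blocking Runt binding to CBFb-SMMHC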
Runt-CBFb FRET: blocks binding of human RUNX1 Runt domain to CBFb; Cerulean-Runt/Venus-CBFb FRET ratio 530/480, 1 h; inhibition, % at 20 µM; 220,000 tested, 0.46% active;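 active = inhibition over about 50% at 20 µM in the single-dose screen, limit read from the data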
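Schedule: protein complex preformed 1 h, compound exposure 1 h, room temperature, dark; test system: Cerulean-labeled Runt domain protein; amount: 100 nM per protein; buffer or medium: Tris 50 mM pH 7.5, KCl, K2SO4, 0.01% BSA; read-out: loss of energy transfer signal; detection: FRET fluorescence; controls: 5 µM unlabeled CBFb as full-inhibition high control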
Hck-Nef confirm: confirmation of Hck-Nef kinase inhibitors; calls only at 10 µM; Recombinant Hck-YEEI:Nef, Z-Lyte FRET kinase assay; AID 463188; 1,300 tested, 28% active; shares compounds with Hck-Nef inh;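 active = average inhibition of at least 50%, with Z-scores no higher than 3 in both the phospho-tyrosine peptide and fluorescence counterscreens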
Of the large screens only hits and unclear results are named; the others gave an inactive call (follow-up assays come after a bar, where shown).

CCOC(=O)c1sc(=NC(=O)c2ccco2)n(C)c1C	none (no result: RanGTP-Imp inh)
COc1ccc(N=c2oc3cc(O)ccc3cc2C(=O)Nc2ccccn2)cc1OC	Hck-Nef inh 84.0, Runt-SMMHC FRET 92.5, Runt-CBFb FRET 54.6 | Hck-Nef confirm inactive
CC(C)CNC(=O)c1c(N)n(/N=C/c2ccccn2)c2nc3ccccc3nc12	Hck-Nef inh 50.8 | Hck-Nef confirm inactive
CN1CCc2c(sc(NC(=O)Cc3ccccc3)c2C#N)C1	RanGTP-Imp inh 164 (no result: Hck-Nef inh, TbHK1 inh, p97 inhibitor, Runt-SMMHC FRET, Runt-CBFb FRET)
Clc1ccc(C2=NN(c3ccccc3)C(c3ccco3)C2)cc1 (stereo unspecified)	Hck-Nef inh 60.2 | Hck-Nef confirm inactive
O=C(CC1SC(=O)N(c2ccccc2)C1=O)Nc1ccccc1 (stereo unspecified)	none
Cc1nnc(SCC(=O)N2N=C(c3ccc(Cl)cc3)CC2c2ccco2)[nH]c1=O (stereo unspecified)	Hck-Nef inh 50.4 | Hck-Nef confirm inactive
CCOC(=O)COc1ccc(/C=C2/SC(=Nc3ccccc3)N(Cc3cccnc3)C2=O)cc1OC	Hck-Nef inh 71 | Hck-Nef confirm inactive
COCc1[nH][nH]c(=O)c1C=Nc1ccc(C(F)(F)F)cc1	none
CN(/N=C/C=C/c1ccccc1)c1cc(=O)n(C)c(=O)[nH]1	none
COc1ccc(C2=NN(C(=O)CCCC(=O)O)C(c3cn(-c4ccccc4)nc3-c3ccccc3)C2)cc1 (stereo unspecified)	Hck-Nef inh 108.8 | Hck-Nef confirm active
Fc1ccc(C2=NN(c3ccccc3)C(c3ccco3)C2)cc1 (stereo unspecified)	none
N#Cc1c(C(F)(F)F)cc(=O)n2c1[nH]c1ccccc12	RanGTP-Imp inh 91.2 (no result: Hck-Nef inh, TbHK1 inh, p97 inhibitor, Runt-SMMHC FRET, Runt-CBFb FRET)
O=C(Nc1nn[nH]n1)c1cc(-c2ccc(Cl)c(Cl)c2Cl)nc2ccccc12	Hck-Nef inh 119 | Hck-Nef confirm inactive
COc1ccc(NC(=O)c2cccc([N+](=O)[O-])c2)cc1	none
CCC12CCCN3CCc4c(n(c5ccccc45)C(O)(C(=O)OC)C1)C32 (stereo unspecified)	RanGTP-Imp inh 114
COc1ccc(S(=O)(=O)Nc2cc3c(cc2C(C)=O)OCO3)cc1	Hck-Nef inh 53.7 (no result: Runt-SMMHC FRET, Runt-CBFb FRET) | Hck-Nef confirm inactive
COc1ccc(-c2cc3ccccc3oc2=O)cc1NC(=O)c1ccc(Br)o1	RanGTP-Imp inh inconclusive, Hck-Nef inh 76.5 | Hck-Nef confirm inactive
Cc1ccc(-c2nn(-c3ccccc3)cc2CO)cc1	none (no result: Hck-Nef inh, TbHK1 inh, p97 inhibitor, Runt-SMMHC FRET, Runt-CBFb FRET)
CC(Nc1cccnc1)=C(C#N)C#N	none
O=c1cc(-c2ccccc2)[nH]c2nc3ccccc3n12	RanGTP-Imp inh inconclusive
CC(=O)c1cccc(NC(=O)Nc2nc(C)cc(C)n2)c1	none (no result: Hck-Nef inh, TbHK1 inh, p97 inhibitor, Runt-SMMHC FRET, Runt-CBFb FRET)
COc1ccc(NC(=O)c2cc([N+](=O)[O-])ccc2O)cc1	Hck-Nef inh 52.5 | Hck-Nef confirm inactive
COc1ccc(-c2csc(NC(=O)c3ccccc3NS(=O)(=O)c3ccc(F)c(F)c3)n2)cc1	Hck-Nef inh 80 | Hck-Nef confirm active
COCCNc1cc(C)nc2c3c(C)cc(C)nc3nn12	RanGTP-Imp inh 50, Hck-Nef inh 57, Runt-SMMHC FRET 73
CN=c1scc(-c2ccccc2F)n1/N=C/c1ccc(O)c(O)c1O	Hck-Nef inh 122 | Hck-Nef confirm inactive
CC1=NOC(=O)/C1=C\c1ccc(-c2ccc(Br)cc2)o1	Hck-Nef inh 113.2 (no result: Runt-CBFb FRET) | Hck-Nef confirm inactive
S=c1[nH]nc(-c2cc(-c3ccccc3)n[nH]2)n1/N=C/C=C/c1ccco1	Hck-Nef inh 71 | Hck-Nef confirm inactive
O=C(NCCNC(=O)c1ccccc1F)c1ccccn1	none (no result: Hck-Nef inh, TbHK1 inh, p97 inhibitor, Runt-SMMHC FRET, Runt-CBFb FRET)
COc1ccc2cc(N=Cc3nc(-c4ccc(C)cc4)oc3O)cnc2c1	Hck-Nef inh 59 | Hck-Nef confirm inactive
COCc1[nH][nH]c(=O)c1C=Nc1ccc(Oc2ccccc2)cc1	Hck-Nef inh 91.3 | Hck-Nef confirm active
O=C(c1ccco1)N(Cc1ccc2c(c1)OCO2)Cc1cc2cc3c(cc2[nH]c1=O)OCO3	Hck-Nef inh 125.8 | Hck-Nef confirm inactive
CCCn1c(=NC(=O)c2ccco2)c(C(=O)OCC)cc2c(=O)n3ccccc3nc21	RanGTP-Imp inh 116.4, Hck-Nef inh 62.5, Runt-SMMHC FRET 56.2 | Hck-Nef confirm inactive
CCN(CC)c1cc(NCCO)c([N+](=O)[O-])c2nonc12	Hck-Nef inh 56.4 | Hck-Nef confirm inactive
Cc1nc(C)c(CC(=O)N2CCc3c([nH]c4ccccc34)C2c2ccccn2)s1 (stereo unspecified)	Hck-Nef inh active | Hck-Nef confirm inactive
S=c1[nH]nc(-c2n[nH]c3c2CCC3)n1/N=C/C=C/c1ccco1	Hck-Nef inh 75 | Hck-Nef confirm inactive
CCOC(=O)C1(CC2CCCCO2)CCN(Cc2cn[nH]c2-c2cccc(F)c2)CC1 (stereo unspecified)	none
CCCN(CC(=O)Nc1ccccc1C)C(=O)C1CCN(S(=O)(=O)c2cccc(C(F)(F)F)c2)CC1	none (no result: Hck-Nef inh, TbHK1 inh, p97 inhibitor, Runt-SMMHC FRET, Runt-CBFb FRET)
COC(=O)c1ccccc1NC(=O)N1CCN(Cc2ccco2)CC1	Hck-Nef inh 64 | Hck-Nef confirm inactive
COc1cc(Nc2ncnc(N)n2)cc(OC)c1	Hck-Nef inh 61.9 | Hck-Nef confirm active
O=c1[nH]c2ccc(S(=O)(=O)N3CCCCC3)cc2o1	none
O=S(=O)(Nc1nccs1)c1ccc(Br)cc1	none
O=C(Nc1cnc2ccccc2c1)c1ccncc1	none
CCOc1ccc(NC(=O)c2ccc(-n3cccn3)nc2)cc1	RanGTP-Imp inh inconclusive
COCCN1C=C(C(=O)OC)C(c2ccccc2C(F)(F)F)C(C(=O)OC)=C1	RanGTP-Imp inh 56, Hck-Nef inh 65, Runt-SMMHC FRET 82, Runt-CBFb FRET 122
CCOC(=O)CCc1c(C)c2ccc(OCC(=O)N(CC)CC)c(C)c2oc1=O	none
OC1CCCN(Cc2ccc3ccc4cccc5ccc2c3c45)C1 (stereo unspecified)	RanGTP-Imp inh 41 (no result: Runt-CBFb FRET)
COc1cccc(C(=O)/C=C2\Sc3ccccc3N2C)c1	Hck-Nef inh 106.2, Runt-SMMHC FRET 55.3 | Hck-Nef confirm inactive
COc1ccc2c(c1)O/C(=C\c1sccc1C)C2=O	RanGTP-Imp inh 29
Cc1ccc2[nH]c(=O)c3cc(C(=O)NC(C)C)sc3c2c1	none (no result: Hck-Nef inh, TbHK1 inh, p97 inhibitor, Runt-SMMHC FRET, Runt-CBFb FRET)
Fc1ccccc1/C=C1\CCCC2=C1NC(=S)NC2c1ccccc1F (stereo unspecified)	RanGTP-Imp inh inconclusive

From PubChem
